Data on 15 compounds can be found in ChEMBL document CHEMBL3351530, “Analysis of subpocket selectivity and identification of potent selective inhibitors for matriptase and matriptase-2” (J Med Chem, 2014).

The structures appear in SMILES notation.

The target of test [1] is T1, Suppressor of tumorigenicity 14 protein (Homo sapiens, UniProt Q9Y5Y6).
T1 sequence (Q9Y5Y6 whole entry): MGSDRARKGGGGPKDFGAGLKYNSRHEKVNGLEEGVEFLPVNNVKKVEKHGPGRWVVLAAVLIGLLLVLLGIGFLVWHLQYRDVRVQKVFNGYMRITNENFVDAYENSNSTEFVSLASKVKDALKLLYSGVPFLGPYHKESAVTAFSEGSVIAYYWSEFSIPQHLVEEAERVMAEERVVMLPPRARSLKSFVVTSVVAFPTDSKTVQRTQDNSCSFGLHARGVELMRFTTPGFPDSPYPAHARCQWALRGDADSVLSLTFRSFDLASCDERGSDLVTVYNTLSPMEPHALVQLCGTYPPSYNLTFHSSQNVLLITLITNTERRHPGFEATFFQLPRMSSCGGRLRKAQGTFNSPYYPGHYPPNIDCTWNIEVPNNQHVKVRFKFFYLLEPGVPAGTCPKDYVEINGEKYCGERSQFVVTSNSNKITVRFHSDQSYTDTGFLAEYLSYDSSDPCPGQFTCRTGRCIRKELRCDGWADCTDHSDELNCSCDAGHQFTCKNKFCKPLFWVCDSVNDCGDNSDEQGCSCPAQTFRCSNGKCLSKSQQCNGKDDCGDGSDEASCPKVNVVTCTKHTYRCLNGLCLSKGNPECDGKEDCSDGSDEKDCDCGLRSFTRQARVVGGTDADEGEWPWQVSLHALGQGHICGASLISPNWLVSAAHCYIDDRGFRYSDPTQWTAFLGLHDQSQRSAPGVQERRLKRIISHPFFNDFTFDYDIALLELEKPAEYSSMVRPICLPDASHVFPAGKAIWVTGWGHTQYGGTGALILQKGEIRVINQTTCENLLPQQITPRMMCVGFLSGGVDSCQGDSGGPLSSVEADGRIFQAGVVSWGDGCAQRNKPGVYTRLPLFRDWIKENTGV
As to the kind of experiment: Inhibition of human recombinant matriptase using Boc-Gln-Ala-Arg-AMC as substrate by microplate reader analysis. In short, it runs like this: (§1)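 Recombinant human matriptase (aa 596−[…]) or matriptase-2 (aa 78−811), active-site titrated with MUGB; 1 nM enzyme at room temperature in 50 mM Tris-HCl, 15 mM NaCl, pH 7.4. AMC release read at 360/441 nm. If inhibition occurred at I/E = 10, Ki came from a Morrison fit; otherwise from substrate-velocity curves fitted to the best reversible model. At least 3 runs in duplicate, mean ± SD.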

Test [2] is filed under the species Homo sapiens. The experiment in a line: Selectivity ratio of Ki for human recombinant matriptase-2 to Ki for human recombinant matriptase.
The target in test [3] is T2, Transmembrane protease serine 6 (Homo sapiens, UniProt Q8IU80).
T2 sequence (Q8IU80 whole entry): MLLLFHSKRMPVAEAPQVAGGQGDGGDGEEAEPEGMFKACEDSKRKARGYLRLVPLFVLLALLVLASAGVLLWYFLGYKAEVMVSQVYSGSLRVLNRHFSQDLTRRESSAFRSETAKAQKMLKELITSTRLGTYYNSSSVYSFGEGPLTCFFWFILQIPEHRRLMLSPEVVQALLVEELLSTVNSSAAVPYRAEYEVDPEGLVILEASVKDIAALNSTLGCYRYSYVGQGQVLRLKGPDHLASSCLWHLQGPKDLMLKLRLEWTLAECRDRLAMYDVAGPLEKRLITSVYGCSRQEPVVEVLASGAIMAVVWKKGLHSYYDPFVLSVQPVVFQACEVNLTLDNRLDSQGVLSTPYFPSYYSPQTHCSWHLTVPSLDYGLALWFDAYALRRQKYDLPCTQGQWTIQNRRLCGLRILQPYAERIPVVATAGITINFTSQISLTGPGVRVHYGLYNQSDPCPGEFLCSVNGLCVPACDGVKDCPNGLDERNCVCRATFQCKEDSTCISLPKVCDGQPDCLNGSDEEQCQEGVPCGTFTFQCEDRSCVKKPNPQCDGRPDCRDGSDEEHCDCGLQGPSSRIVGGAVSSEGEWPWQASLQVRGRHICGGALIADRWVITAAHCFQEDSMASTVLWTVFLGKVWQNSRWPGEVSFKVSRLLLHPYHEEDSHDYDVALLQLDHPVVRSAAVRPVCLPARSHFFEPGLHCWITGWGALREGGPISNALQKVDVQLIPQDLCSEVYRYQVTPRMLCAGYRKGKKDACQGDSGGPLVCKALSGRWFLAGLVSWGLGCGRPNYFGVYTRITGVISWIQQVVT
The experiment in a line: Inhibition of human recombinant matriptase-2 using Boc-Gln-Ala-Arg-AMC as substrate by microplate reader analysis. In short, it runs like this:
as §1

The species entered for test [4] is Homo sapiens. The experiment in a line: Selectivity ratio of Ki for human recombinant matriptase to Ki for human recombinant matriptase-2.

Regarding `C[C@H](NC(=O)[C@H](CC(N)=O)NC(=O)[C@@H](N)CCCCN)C(=O)N[C@@H](CCCNC(=N)N)C(=O)c1nc2ccccc2s1`, the inhibitory constant (Ki) turned out to be 0.45 nM in test [1] and 24.8 nM in test [3]. Also, the Ratio Ki in test [2] was 62.
`N=C(N)NCCC[C@H](NC(=O)[C@@H]1CCCN1C(=O)[C@H](CC(N)=O)NC(=O)[C@@H](N)CCCNC(=N)N)C(=O)c1nc2ccccc2s1`: the inhibitory constant (Ki) in test [1] stood at 0.91 nM; in test [3], 47.8 nM. Further, the Ratio Ki in test [2] was 49.
Consider `CC(C)C[C@H](NC(=O)[C@@H](N)CCCNC(=N)N)C(=O)N[C@@H](CO)C(=O)N[C@@H](CCCNC(=N)N)C(=O)c1nc2ccccc2s1`, for which the values for the inhibition constant Ki in test [1] and in test [3] were 1.4 nM and 2.48 nM, respectively. For the same compound, the Ratio Ki in test [2] was found to be 1.79.
Consider `CC(C)C[C@H](N)C(=O)N[C@@H](CCC(N)=O)C(=O)N[C@@H](C)C(=O)N[C@@H](CCCNC(=N)N)C(=O)c1nc2ccccc2s1`, for which the inhibition constant (Ki) in test [1] worked out at 0.15 nM; in test [3] it was 13.5 nM. Moreover, in test [2], the Ratio Ki turned out to be 90.
For the compound `C[C@H](NC(=O)[C@H](CCC(N)=O)NC(=O)[C@@H](N)CO)C(=O)N[C@@H](CCCNC(=N)N)C(=O)c1nc2ccccc2s1`, the results for the Ki in test [1] and in test [3] were 0.092 nM and 34.8 nM, respectively. Besides, the Ratio Ki in test [2] amounted to 378.
The corresponding values for `N=C(N)NCCC[C@H](NC(=O)[C@H](Cc1ccccc1)NC(=O)[C@H](CCC(N)=O)NC(=O)[C@@H](N)CCCNC(=N)N)C(=O)c1nc2ccccc2s1` are 0.23 nM, 1.4 nM and 6.
Take `N=C(N)NCCC[C@H](NC(=O)[C@@H](N)Cc1c[nH]c2ccccc12)C(=O)N[C@@H](CCC(=O)O)C(=O)N[C@@H](CCCNC(=N)N)C(=O)c1nc2ccccc2s1`: the inhibitory constant (Ki) was found to be 14.7 nM in test [1] and 46.8 nM in test [3]. The Ratio Ki in test [2] was 3.
On the same counts, the results for `C[C@H](NC(=O)[C@H](Cc1ccc(O)cc1)NC(=O)[C@@H](N)CCCNC(=N)N)C(=O)N[C@@H](CCCNC(=N)N)C(=O)c1nc2ccccc2s1` are 0.14 nM, 6.3 nM and 45.
As to `N=C(N)NCCC[C@H](NC(=O)[C@@H]1CCCN1C(=O)[C@H](CCC(N)=O)NC(=O)[C@@H](N)CCCNC(=N)N)C(=O)c1nc2ccccc2s1`, the inhibition constant Ki in test [1] was determined as 0.061 nM; in test [3], 7.8 nM. In test [2], the Ratio Ki was 128.
As to `N=C(N)NCCC[C@H](NC(=O)[C@H](Cc1ccc(O)cc1)NC(=O)[C@H](CS)NC(=O)[C@@H](N)Cc1c[nH]c2ccccc12)C(=O)c1nc2ccccc2s1`, the results for the Ki in test [1] and in test [3] were 7.98 nM and 1.03 nM, respectively. For the same compound, the Ratio Ki in test [2] stood at 0.13; in test [4], 8.
For the compound `C[C@H](NC(=O)[C@H](CCCCN)NC(=O)[C@@H](N)Cc1ccc(O)cc1)C(=O)N[C@@H](CCCNC(=N)N)C(=O)c1nc2ccccc2s1`, the results for the inhibitory constant (Ki) in test [1] and in test [3] were 0.89 nM and 20.8 nM, respectively. Further, the Ratio Ki in test [2] came out at 23.
The corresponding values for `N=C(N)NCCC[C@H](NC(=O)[C@H](Cc1ccc(O)cc1)NC(=O)[C@H](CCC(N)=O)NC(=O)[C@@H](N)CCCNC(=N)N)C(=O)c1nc2ccccc2s1` are 0.18 nM, 0.74 nM and 4.
With `CC(C)[C@H](NC(=O)[C@H](Cc1ccc(O)cc1)NC(=O)[C@@H](N)Cc1ccc(O)cc1)C(=O)N[C@@H](CCCNC(=N)N)C(=O)c1nc2ccccc2s1`, the Ki in test [1] came out at 31.5 nM; in test [3], 2.56 nM. The Ratio Ki in test [2] turned out to be 0.08; in test [4] it was 13.
As for `C[C@H](NC(=O)[C@H](CCCNC(=N)N)NC(=O)[C@@H](N)CCCNC(=N)N)C(=O)N[C@@H](CCCNC(=N)N)C(=O)c1nc2ccccc2s1`, the inhibition constant Ki in test [1] was determined as 0.72 nM; in test [3], 15.4 nM. Besides, the Ratio Ki in test [2] was found to be 22.
Turning to `CC(C)C[C@H](N)C(=O)N[C@@H](Cc1c[nH]c2ccccc12)C(=O)N[C@@H](Cc1c[nH]c2ccccc12)C(=O)N[C@@H](CCCNC(=N)N)C(=O)c1nc2ccccc2s1`, the values for the Ki in test [1] and in test [3] were 3.22 nM and 1.98 nM, respectively. The Ratio Ki in test [2] was determined as 0.63; in test [4], 2.

One may read the Ki as the equilibrium dissociation constant of an inhibitor or competing ligand from its target.
